Among the data in the array DNA melting data of Ke et al. (doi:10.1101/2024.01.08.574731) are folding enthalpy and Tm values, retold here.

Series [1] is described as follows: folding enthalpy; higher = less favourable; fluorescence melt of hairpins on a sequencing array, two-state fit. As to conditions: sodium 0.088 M. The procedure, abridged:
(§1)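 Melting temperature and folding enthalpy were derived from bootstrapped two-state fits. The fitted temperatures were raised by 9.35 °C to agree with UV melts, and four replicates were combined by inverse variance. The underlying data were Cy3 fluorescence images of library hairpins, with annealed Cy3 and quencher oligos, on a sequenced MiSeq flow cell in 50 mM Na-HEPES pH 8.0, 25 mM NaCl, taken in 2.5 °C steps up to 60 °C, normalised to pre-quench Cy3 and to control constructs.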

A short description of series [2]: melting temperature; fluorescence melt of hairpins on a sequencing array, two-state fit, raised by 9.35 °C to match UV melts. The conditions noted are these: sodium 0.088 M. The procedure, abridged: as §1

GACCTGGGAAACCAGACC (..((((....))))..): the folding enthalpy in series [1] was -10.3 kcal/mol. For the same sequence, the Tm in series [2] is 24.6 °C.
The matching figures for GACCTGGGAAACCAGGCC (.(((((....))))).): -12.7 kcal/mol and 46.4 °C.
The matching figures for GACCTTGGAAACAAGGCC (.(((((....))))).): -17.2 kcal/mol and 45.2 °C.
For GACGAACCGAAAGGTGTC (((..(((....)))))), the folding enthalpy in series [1] was -16.4 kcal/mol. Also, the Tm in series [2] came out at 43.1 °C.
In the same order, the values of GACGACGAAAGTCATGTC ((((((....)))..))) are -15.2 kcal/mol and 40.3 °C.
The matching figures for GACGACGAAAGTCCAGTC ((((((....)))..))): -21.5 kcal/mol and 36.2 °C.
In the same order, the values of GACGACGAAAGTCCCGTC ((((((....)))..))) are -16.6 kcal/mol and 34.3 °C.
As to GACGACGAAAGTCGCGTC ((((((....)))..))), the folding enthalpy in series [1] was -10.6 kcal/mol. In addition, in series [2], the Tm was found to be 49.9 °C.
As to GACGACGAAAGTCTCGTC ((((((....)))..))), the folding enthalpy in series [1] is -17.1 kcal/mol. Besides, in series [2], the Tm came to 46.9 °C.
GACGACGAAAGTCTGGTC ((((((....)))..))): in series [1], the folding enthalpy is -21.8 kcal/mol. The Tm in series [2] was found to be 41.2 °C.
In the same order, the values of GACGACGGAAACGTTGTC (((.(((....))).))) are -43.1 kcal/mol and 55 °C.
In the same order, the values of GACGAGGGAAACCTCATC ((.((((....)))).)) are -20.3 kcal/mol and 31.2 °C.
The matching figures for GACGATGAAAATCGTC ((((((....)))))): -31.1 kcal/mol and 61.1 °C.
As for GACGATGGAAACACCATC ((.(.((....)).).)), in series [1], the folding enthalpy is -17 kcal/mol. For the same sequence, the Tm in series [2] was 28.4 °C.
The matching figures for GACGATGGAAACATCATC ((.((((....)))).)): -18.4 kcal/mol and 33.4 °C.
With GACGCACCGAAAGGTGTC (((..(((....)))))), in series [1], the folding enthalpy was -8.75 kcal/mol. Also, in series [2], the Tm is 32.1 °C.
In the same order, the values of GACGCAGCGAAAGCTGTC (((..(((....)))))) are -7.32 kcal/mol and 33.5 °C.
The matching figures for GACGCCGAAAGGCGCGTC ((((((....)))..))): -9.77 kcal/mol and 49.6 °C.
In the same order, the values of GACGCCGAAAGGCGTGTC ((((((....)))..))) are -8.76 kcal/mol and 66.9 °C.
Take GACGCCGAAAGGCTGGTC ((((((....)))..))): the folding enthalpy in series [1] is -16.1 kcal/mol. Moreover, the Tm in series [2] was found to be 48 °C.
The matching figures for GACGCGACGAAAGTCGTC (((..(((....)))))): -8.11 kcal/mol and 35.5 °C.
The matching figures for GACGCTGGAAACAACGTC ((((.((....)).)))): -39.4 kcal/mol and 45.5 °C.
In the same order, the values of GACGCTGGAAACAGTGTC (((.(((....))).))) are -42 kcal/mol and 53.5 °C.
Regarding GACGGACGAAAGTCAGTC (((.(((....))).))), in series [1], the folding enthalpy is -37.5 kcal/mol. Besides, the Tm in series [2] is 59.5 °C.
As for GACGGAGGAAACCCCGTC (((((.(....).))))), in series [1], the folding enthalpy is -37.5 kcal/mol. Besides, the Tm in series [2] was found to be 51.3 °C.
Turning to GACGGAGGAAACTCCATC ((.((((....)))).)), the folding enthalpy in series [1] was -16.8 kcal/mol. Besides, the Tm in series [2] worked out at 33.6 °C.
The matching figures for GACGGAGGAAACTCTGTC (((.(((....))).))): -39.4 kcal/mol and 48 °C.
In the same order, the values of GACGGCGAAAGCCGTGTC ((((((....)))..))) are -9.28 kcal/mol and 63.9 °C.
The matching figures for GACGGGGGAAACCCCATC ((.((((....)))).)): -14.7 kcal/mol and 37 °C.
With GACGGTACGAAAGTAGTC (((..(((....)))))), the folding enthalpy in series [1] was -16 kcal/mol. Also, the Tm in series [2] is 34.5 °C.
The matching figures for GACGGTGGAAACACCACC (..((((....))))..): -11.1 kcal/mol and 35.2 °C.
The matching figures for GACGGTGGAAACACCGCC (.(((((....))))).): -12.7 kcal/mol and 50.4 °C.
In the same order, the values of GACGGTGGAAACGCTGTC (((.(.(....).).))) are -22.2 kcal/mol and 40.9 °C.
GACGTACCGAAAGGTGTC (((..(((....)))))): the folding enthalpy in series [1] was -22.4 kcal/mol. Further, the Tm in series [2] was 41.9 °C.
The matching figures for GACGTACGAAAGTAGTC (((.(((....)))))): -34 kcal/mol and 52.8 °C.
The matching figures for GACGTAGCGAAAGCTGTC (((..(((....)))))): -17.7 kcal/mol and 47.1 °C.
Take GACGTCGGAAACGGTGTC (((..((....))..))): the folding enthalpy in series [1] was -25.7 kcal/mol. The Tm in series [2] amounted to 43 °C.
The matching figures for GACGTGACGAAAGTCGTC (((..(((....)))))): -14.2 kcal/mol and 49.4 °C.
The matching figures for GACGTGGGAAACCGTGTC (((..((....))..))): -16.8 kcal/mol and 36.6 °C.
The matching figures for GACGTTGCGAAAGCAGTC (((..(((....)))))): -16.5 kcal/mol and 49.9 °C.
With GACTAACCGAAAGGTGTC (((..(((....)))))), the folding enthalpy in series [1] was -18.3 kcal/mol. Moreover, the Tm in series [2] amounted to 41.4 °C.
The matching figures for GACTAACGAAAGTTGTC (((.(((....)))))): -24.1 kcal/mol and 42.4 °C.
The matching figures for GACTACGAAAGTACTGTC ((((((....)))..))): -18.5 kcal/mol and 29.9 °C.
In the same order, the values of GACTACGAAAGTATGTC ((((((....))).))) are -26.2 kcal/mol and 44.7 °C.
Consider GACTACGGAAACGTGGTC (((.(((....))).))), for which the folding enthalpy in series [1] was -42.8 kcal/mol. Besides, the Tm in series [2] is 52 °C.
With GACTAGCCGAAAGGCGTC (((..(((....)))))), the folding enthalpy in series [1] is -9.39 kcal/mol. For the same sequence, the Tm in series [2] is 40.5 °C.
In the same order, the values of GACTAGCGAAAGCTGGTC (((.(((....))).))) are -34.1 kcal/mol and 61 °C.
The matching figures for GACTATCCGAAAGGAGTC (((..(((....)))))): -17 kcal/mol and 34.1 °C.
On to GACTATGGAAACGTAGTC (((((.(....).))))), for which the folding enthalpy in series [1] is -32.4 kcal/mol. In addition, the Tm in series [2] was 42 °C.
In the same order, the values of GACTCACGAAAGTGGTC (((.(((....)))))) are -20 kcal/mol and 46.6 °C.
The matching figures for GACTCCCGAAAGGGTGTC (((.(((....))).))): -33.1 kcal/mol and 58.3 °C.
In the same order, the values of GACTCCGAAAGGAGAGTC ((((((....)))..))) are -12.9 kcal/mol and 43 °C.
GACTCCGGAAACAGAGTC (((((.(....).))))): the folding enthalpy in series [1] is -36.5 kcal/mol. Also, the Tm in series [2] was 40.1 °C.
The matching figures for GACTCGCGAAAGCGTGTC (((.(((....))).))): -27.1 kcal/mol and 63.3 °C.
